Test results published in the RNAGym collection of RNA variant scans (doi:10.1126/science.aae0568).
Fewer inactive variants are shown than the library holds.

B1: tRNA (parent)
chain: GUUCCGUUGGCGUAAUGGUAACGCGUCUCCCUCCUAAGGAGAAGACUGCGGGUUCGAGUCCCGUACGGAACG

Variants of: B1
Experiment: yeast fitness relative to wild type (ratio to wild type); higher = fitter; tRNA-Arg(CCU), competitive growth, 37 C, YPD
Method in brief: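 Start and end populations of a pooled competition were compared by 100-nucleotide paired-end sequencing of gene amplicons. The Saccharomyces cerevisiae strains carried tRNA-Arg(CCU) gene variants at the native genomic locus, synthesised with a 3% per-site mutation rate at 69 sites, and competed in YPD at 37°C for 24 hours in six parallel replicates. Darwinian fitness relative to wild type was based on the change in genotype frequencies. Genotypes required ≥ 100 starting reads, and estimates < 0.5 were set to 0.5.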

Variant	yeast fitness
GUUCCGUUGGCGUAAGGGUAACGCGUCUCCCUCCUAAGGAGGAGACUACGGGUUCGAGUCCCGUACGGAACG [U16G A42G G48A]	≤ 0.5
GUUCCGUUGGCGUAAGGGUUACGCGUCUCCCUCCUAAAGAGAAGACUGCGGGUUCGAGUCCCGUACAGUACG [U16G A20U G38A G67A A69U]	≤ 0.5
GUUCCGUUGGCGUAAGGGUAACGUGUCCCCCUCCUCAGGAGAAGACUGCGGGUUCGAGUCCCGUCCGGAACG [U16G C24U U28C A36C A65C]	0.58
GUUCCGUUGGCGUAAGGGUAACGCGUCUCCCUCCUAUGGAGAAGCCUGCGGGUUCGAGUCCCGUACGGAACG [U16G A37U A45C]	≤ 0.5
GUUCCGUUGGCGUAAGGGUAGCGCGUCUCUCUCCUACGGAGAAGACUGCGGGUUCGAGUCCCGUACGGAACG [U16G A21G C30U A37C]	≤ 0.5
GUUCCGUUGGCGUAACGGUAACGCGUCUCCCUCCUAAGGAGAAGACUGCGGGUACGAGUCCCGUAUGGAACG [U16C U54A C66U]	≤ 0.5
GUUCCGUUGGCGUAAGGGUAACGCGUCUCCCUCCUAAGGAGAAGACUGCGGGUUCGAGUCCUGUACGGACCG [U16G C62U A70C]	0.565
GUUCCGUUGGCGUAAGGGUAACACGUCUCCCUCCUAAGGUGAAGACUGCGGGUUCGAGUCCCGUACGGAACG [U16G G23A A40U]	≤ 0.5
GUUCCGUUGGCGUAAGGGUAACGCGUCUCACUCCUAAGGAGAAGACUGCGCGUUCCAGUCCGGUACGGAACG [U16G C30A G51C G56C C62G]	0.65
GUUCCGUUGGCGUAAGGGUAACGCGUCUCUCUCCUAAGGAGAAGACUGCGGGUUCGAGUCCCGUUCGGAACG [U16G C30U A65U]	≤ 0.5
GUUCCGUUGGCGUAAGGGUAACGUGUCCCCCUCCUCAGGAGAAGACUGCGGGUUCGAGCCCCGUCCGGAACG [U16G C24U U28C A36C U59C A65C]	≤ 0.5
GUUCCGUUGGCGUAAGGGUAAUGCAUCUCCCUCCUAAGGAGAAGACUGCGGGUUCGAGUCCCGUACGGAACG [U16G C22U G25A]	≤ 0.5
GUUCCGUUGGCGUAACGGUAACGCGUCUCCCUCCUAAGGAGAAGACAGAGGGUUCGAGUCCUGUACGGAACG [U16C U47A C49A C62U]	0.778
GUUCCGUUGGCGUAAGGGUAACGCGUCUCCCUCCUAAGGAGAAGACUGCGGGUUCGAGUCCUGUACGGAACG [U16G C62U]	0.853
GUUCCGUUGGCGUAAGGGUAACGCGUCUCCCUCUUAAGGGGAGGACUGCGGGUUCGAGUCCAGUACGGCACG [U16G C34U A40G A43G C62A A69C]	≤ 0.5
GUUCCGUUGGCGUAACGGUAACGCGUCUCCCUCCUAAGGAGAAGACUGCGGGAUCGAGUCCCGUACGGAACG [U16C U53A]	0.611
GUUCCGUUGGCGUAAGGGUAACGCGUCUCCCUCGUAAGGAGGAGACUGGGGGUUCGAGUCCCGAACGGAACG [U16G C34G A42G C49G U64A]	≤ 0.5
GUUCCGUUGGCGUAAGGGUUACGCGUCUCCCUCCUAAGGAGAAGACUGCGGGUUCGAGUCCCGUACGGAACG [U16G A20U]	0.642
GUUCCGUUGGCGUAACGGUAACGCGUCUCCCUCCGAAGGAGAAGACUCCGGGUUCGAGUCCCGUAUGGAACG [U16C U35G G48C C66U]	≤ 0.5

Variant	yeast fitness
GUUCCGUUGGCGUAACGGUAACGCGUCUCCCUCCUAAGGAGAAGACUGCGGGUACGAGUCCCGUACGGAACG [U16C U54A]	0.685
GUUCCGUUGGCGUAAGGGUAACGCGUCUCCCUCCUAAGGAGAAGACUGCGGGUUCGAGUCCCGUUCGGAACG [U16G A65U]	0.876
GUUCCGUUGGCGUAAGGGUAAGGCGUCUCCCUCCUAAGGAGAAGACGGCGGGUUCGAGUCCCGUACGGAACG [U16G C22G U47G]	0.557
GUUCCGUUGGCGUAAGGGUAAGGCGUCUCCCCCCUAAGGAGAAGACUGCGGGUUCGAGUCCCGUACGGAACG [U16G C22G U32C]	0.767
GUUCCGUUGGCGUAAGGGUAACGCAUCGCCCUCUUAAGGAGAAGACUGCGGGUUCGAGUCCCCUACGGAACG [U16G G25A U28G C34U G63C]	≤ 0.5
GUUCCGUUGGCGUAAGGGUAACGCGUCUCCCUCCUUAGGAGAAGACUGCGGGUUCGAGUCCCGUACGGAACG [U16G A36U]	0.589
GUUCCGUUGGCGUAAGGGUAACGCCUCUCCCUCCUAAGGAGAAGAUUGCAGGUUCGAGUCCCGUACGGAACG [U16G G25C C46U G50A]	0.581
GUUCCGUUGGCGUAAGCGUAACGCGUCUCCCUCCUAAGGAGAUGACUGCGGCUUCGAGUCCCGUACGGAACG [U16G G17C A43U G52C]	≤ 0.5
GUUCCGUUGGCGUAAGGGUAACGCGUCUCCCUCCUAAGCAGUAGACUGCGGGUCGGAGUCCCGAACGGAACG [U16G G39C A42U U54C C55G U64A]	≤ 0.5
GUUCCGUUGGCGUAAGGGUAACGCGUCUCCAUCCUAAGGAGAAGACUGCGGGUUCGAGUACCGUACAGAACG [U16G C31A C60A G67A]	0.678
GUUCCGUUGGCGUAAGGGUAAGGCGUCUCCCUCCUAGGGAGAGGACUGCGGGUUCGAGUCCCGUACGAAACG [U16G C22G A37G A43G G68A]	≤ 0.5
GUUCCGUUGGCGUAAGGGUAACGCGUCUCCCUCCUAAGGAGAAGACUGUGGGUUCGAGUCCCAUACGGAACG [U16G C49U G63A]	0.994
GUUCCGUUGGCGUAAGGGUAACGCGUCUCCGUCCUAAGGAGAAGACUCCGGGUUCGUGUCCCGUACGGAACG [U16G C31G G48C A57U]	≤ 0.5
GUUCCGUUGGCGUAAGGGUAACGCGUCUUCAUCCUAAGGAGAAGACUGCGGGUUCGCGUCCCGUACCGAACG [U16G C29U C31A A57C G67C]	≤ 0.5
GUUCCGUUGGCGUAAGGGUAACGCGUCUCCCUCCUAAGGGGAAGACUGCGGGUUCGAGUCCCGUACGGAACG [U16G A40G]	0.935
GUUCCGUUGGCGUAAGGGUAACGCGUCUCCCUCCUAAAGAGAAGACUGCGGGUCCGAGUCCCGUUCGGAACG [U16G G38A U54C A65U]	≤ 0.5
GUUCCGUUGGCGUAAGGGUAACGCGUCUCCCUCCUAAGGAGAAGAUUGCGGGUUCGAGUCCCGUCCGGAACG [U16G C46U A65C]	1.13
GUUCCGUUGGCGUAAGGGUAACGCGUCUCCGUCCUAAGGAGAAGACUGCGGGUUCGAGUCACGUAUGGAACG [U16G C31G C61A C66U]	≤ 0.5
GUUCCGUUGGCGUAAGGGUAACGCGUCUCCCUCCUAAGGAGAAGACUGUGGGUUCCAGUCCCGUACGGAACG [U16G C49U G56C]	≤ 0.5
